Assay outcomes as filed in PubChem.
Only some compounds are listed: those with a hit (about 1.2% of all), similar ones and a draw of the others.
CAL PDZ FP-1 – inhibitors of human CAL PDZ peptide binding; Q9HD26; purified CAL PDZ, TMR-peptide fluorescence polarization, 1 h; 330,000 compounds, 0.02% hits; inhibition, % at 20 µM;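 active = highest replicate inhibition of at least 40%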
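Test system: tagged CAL PDZ domain / Buffer or medium: sodium phosphate/NaCl buffer pH 7.4 with TCEP, IgG, Thesit / Reagent: TMR-labelled reporter peptide T*-PRC34 bound in PDZ groove / Compound dosing: single point, 20 µM / Schedule: 1 h incubation at room temperature before polarization reading / Technique: fluorescence polarization (mP) / Benchmarks: unlabelled peptide, DMSO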
ARNT-TACC3 inh – disrupts binding between human ARNT and TACC3. Q9Y6A5. AlphaScreen His-ARNT PAS-B/GST-TACC3 binding, luminescence; TACC3 fragment carries E629A point mutation. inhibition, % at 9.99 µM. 390,000 compounds, 0.66% hits. AID 623870;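 active = mean inhibition of replicates at least 50% and at least half of replicates each reaching 50%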
CAL PDZ FP-2 – CAL PDZ (human) peptide binding inhibition; inhibition, % at 24.9 µM; Q9HD26; purified CAL PDZ, TMR-peptide fluorescence polarization, 1 h; 300,000 compounds, 0.92% hits;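 active = mean inhibition of at least 30% with at least half of replicates also reaching 30%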
CaV13 FRET inh – Primary screen for inhibitors of IQ motif and Ca2+-dependent inactivation inhibitor domain binding in CACNA1D, Förster resonance energy transfer in living cells, …. HEK cells, CFP/YFP FRET ICDI-IQ, plate reader, 10 min; percent FRET-ratio fall versus neutral wells. inhibition, % at 12.3 µM. 340,000 compounds, 0.098% hits;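 active = mean replicate inhibition of at least 30% and at least 1% of replicates passing that level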
Of the large screens only hits and unclear results are named; the others gave an inactive call; ! = repeats disagree.

O=C(COC(=O)C(CO)NS(=O)(=O)c1ccc(Br)cc1)Nc1ccc2c(c1)OCCO2 (stereo not drawn)	CAL PDZ FP-2 47 (no result: ARNT-TACC3 inh)
CCC/C(O)=C1\C(=O)CC(C)(C)CC1=Nc1ccc(OC)cc1OC	CAL PDZ FP-2 60 (no result: CaV13 FRET inh)
O=C(NCCc1ccccc1)[C@H]1[C@H](CO)[C@H]2Cn3c(cccc3=O)[C@@H]1N2C(=O)C1CCC1	none (no result: CAL PDZ FP-1, CAL PDZ FP-2, CaV13 FRET inh)
Clc1ccc2nc3ccccn3c2c1	CAL PDZ FP-2 53
CN(C)C(=O)[C@@H]1[C@@H](CO)[C@@H]2Cn3c(ccc(-c4cncnc4)c3=O)[C@@H]2N1Cc1cc(F)ccc1F	none (no result: CAL PDZ FP-1, CAL PDZ FP-2, CaV13 FRET inh)
CC(C)NC(=O)N(C)C[C@H]1OCCCC[C@H](C)Oc2ccc(NC(=O)C3CCCCC3)cc2C(=O)N([C@H](C)CO)C[C@@H]1C	none (no result: CAL PDZ FP-1, CAL PDZ FP-2, CaV13 FRET inh)
COC(=O)c1c(NC(=O)CS(=O)(=O)c2ccccc2)sc(C)c1C	CAL PDZ FP-2 45
O=c1[nH]c(Nc2ccccc2)cc2ccccc12	none
C[C@@H]1CN([C@@H](C)CO)C(=O)c2cc(N(C)C)ccc2O[C@@H](C)CCCCO[C@H]1CN(C)C(=O)C1CCCCC1	none (no result: CAL PDZ FP-1, CAL PDZ FP-2, CaV13 FRET inh)
COc1ccccc1C(C)Nc1ccc(S(=O)(=O)N2CCN(C)CC2)cc1[N+](=O)[O-] (stereo not drawn)	ARNT-TACC3 inh 64.6 (no result: CAL PDZ FP-2)
CCOC(=O)c1sc(NC(=O)CNCc2ccccn2)c(C(=O)OCC)c1C	ARNT-TACC3 inh 48.5
C[C@@H]1CN([C@@H](C)CO)C(=O)CCCn2cc(nn2)CO[C@@H]1CN(C)Cc1ccc2c(c1)OCCN2C	none (no result: CAL PDZ FP-1, CAL PDZ FP-2, CaV13 FRET inh)
COc1ccc(-c2ccc(SCC(=O)c3ccccc3)nn2)cc1OC	CAL PDZ FP-2 71
CN(C)C(=O)C[C@@H]1C=C[C@H](NS(=O)(=O)c2ccccc2)[C@@H](CO)O1	none (no result: CAL PDZ FP-1, CAL PDZ FP-2, CaV13 FRET inh)
CCS(=O)(=O)C(C)(CCl)C(=O)Nc1ccc(C(=O)OC)cc1 (stereo not drawn)	ARNT-TACC3 inh active
COc1ccc(CCC(=O)OCC(=O)N(C)c2c(N)n(Cc3ccccc3)c(=O)[nH]c2=O)cc1	none
CCN(CC)c1ccc(/C=N/N2CCN(c3ccccn3)CC2)cc1	CAL PDZ FP-2 42.6
Cc1onc(-c2ccc(Cl)cc2Cl)c1-c1csc(N/N=C/c2ccccc2)n1	CAL PDZ FP-2 54.2
O=C(NCC(=O)N1CCN(Cc2ccccc2)CC1)c1ccc(Br)cc1	CAL PDZ FP-2 41 (no result: CaV13 FRET inh)
CCOC(=O)c1c(C)[nH]c(C)c1C(=O)COC(=O)C1CC(=O)N(CCc2ccccc2)C1 (stereo not drawn)	CAL PDZ FP-2 35.8
O=c1ccc2cc3c4c(c2o1)CCCN4CCC3	CaV13 FRET inh 32
CCn1cc(CN2CCCC(C(=O)Nc3cccc(-c4cc5ccccc5[nH]4)c3)C2)cn1 (stereo not drawn)	CAL PDZ FP-2 51
O=C(O)c1cc2ccccc2cn1	ARNT-TACC3 inh 76.6
O=C(COC(=O)CCc1c[nH]c2ccccc12)NCc1ccccc1	none
CCN(C(=O)c1ccc(NC(=O)c2ccco2)cc1)c1ccccc1	CAL PDZ FP-2 57 (no result: CaV13 FRET inh)
CCN(CC)c1ccc(NS(=O)(=O)c2ccc(OC)cc2)cc1	CAL PDZ FP-2 66
CC(=O)Nc1ccc(SCC(=O)Nc2sccc2C#N)cc1	none
CCN(CC)CCCNc1ccc2ncn3c4ccc(O)cc4c(=O)c1c23	ARNT-TACC3 inh 74
C[C@@H]1CN([C@@H](C)CO)C(=O)c2cccc(NC(=O)c3ccc(-c4nccs4)cc3)c2O[C@@H]1CN(C)S(=O)(=O)c1cn(C)cn1	none (no result: CAL PDZ FP-1, CAL PDZ FP-2, CaV13 FRET inh)
CCCC#Cc1cnc2c(c1)C(=O)N([C@H](C)CO)C[C@@H](C)[C@@H](CN(C)C(=O)Nc1c(C)noc1C)O2	none (no result: CAL PDZ FP-1, CAL PDZ FP-2, CaV13 FRET inh)
Fc1cccc2sc(N3CCCCC3)nc12	CAL PDZ FP-2 37
CCN(C(=O)COC(=O)CCc1ccc(OC)cc1)c1c(N)n(Cc2ccccc2)c(=O)[nH]c1=O	CAL PDZ FP-2 44 (no result: ARNT-TACC3 inh)
O=C(NCc1ccccc1)[C@H]1[C@H](CO)[C@H]2Cn3c(cccc3=O)[C@@H]1N2C(=O)CC1CC1	none (no result: CAL PDZ FP-1, CAL PDZ FP-2, CaV13 FRET inh)
COc1ccc(C(C)(C)C)cc1NC(=O)COC(=O)C1=NNC(=O)CC1	CAL PDZ FP-2 133
O=C(N/N=C/c1c(O)ccc2ccccc12)c1cccnc1	ARNT-TACC3 inh 59
CC(C)NC(=O)Nc1ccc2c(c1)C(=O)N([C@@H](C)CO)C[C@H](C)[C@@H](CN(C)Cc1ccc(C(F)(F)F)cc1)OCCCC[C@H](C)O2	none (no result: CAL PDZ FP-1, CAL PDZ FP-2, CaV13 FRET inh)
CCCOc1c(Br)cc(C2C3=C(CCCC3=O)N(CC)C3=C2C(=O)CCC3)cc1OC	none
O=C(O)c1cccc(NC(=O)c2cccc(S(=O)(=O)Nc3cccc([N+](=O)[O-])c3)c2)c1	CAL PDZ FP-2 96.5
CCCOc1c(Br)cc(C2C3=C(CCCC3=O)N(C)C3=C2C(=O)CCC3)cc1OC	CaV13 FRET inh active (no result: ARNT-TACC3 inh)
Nc1c(N(CCC2=CCCCC2)C(=O)COc2ccc(F)cc2)c(=O)[nH]c(=O)n1Cc1ccccc1	none (no result: CaV13 FRET inh)
CN(C)CCCN=Cc1c(-c2ccccc2)[nH]n(-c2nc3ccccc3s2)c1=O	none
C[C@@H]1CN([C@H](C)CO)C(=O)Cc2cc(NC(=O)c3ccncc3)ccc2O[C@H]1CN(C)C	none (no result: CAL PDZ FP-1, CAL PDZ FP-2, CaV13 FRET inh)
CCNc1nc2nc3ccc(C)cn3c(=O)c2cc1C(=O)NCC1CCCO1 (stereo not drawn)	CaV13 FRET inh active
O=C(COC(=O)Cc1ccc(F)cc1)NC1CCCCC1	CAL PDZ FP-2 34
COCC#Cc1cnc2c(c1)C(=O)N([C@@H](C)CO)C[C@H](C)[C@@H](CN(C)C(C)=O)O2	none (no result: CAL PDZ FP-1, CAL PDZ FP-2, CaV13 FRET inh)
C[C@@H]1CN([C@@H](C)CO)C(=O)c2cc(NC(=O)CCN3CCOCC3)ccc2O[C@@H]1CN(C)Cc1ccc(C(=O)O)cc1	none (no result: CAL PDZ FP-1, CAL PDZ FP-2, CaV13 FRET inh)
COc1ccc(OC)c(Nc2cc3ccccc3c(=O)[nH]2)c1	ARNT-TACC3 inh 38
Cc1ccccc1N1CCN(C2CCCN(C(=O)c3csc(C(C)C)n3)C2)CC1 (stereo not drawn)	CAL PDZ FP-2 54
CSc1ccc(/C=N/Nc2nc(C)cc(=O)[nH]2)cc1	none
CC(C)NC(=O)COc1coc(CN2CCN(c3ccccc3F)CC2)cc1=O	CAL PDZ FP-2 60.3
COc1ccc(NC(=O)c2cccc(S(=O)(=O)N3CCCC3)c2)cc1OC	CAL PDZ FP-2 77
CCNC(=O)Nc1ccc2c(c1)C(=O)N(C)[C@@H]1CC[C@H](CC(=O)NCCN3CCCC3)O[C@H]1CO2	none (no result: CAL PDZ FP-1, CAL PDZ FP-2, CaV13 FRET inh)
COc1ccccc1CC(=O)Nc1cccc(C)n1	CAL PDZ FP-2 58
CC1CCCCN1C(=O)COc1ccc(F)cc1 (stereo not drawn)	CAL PDZ FP-2 44
COc1ccc(CNc2ncc(-c3ccccc3)n2C)cc1	none
CN(C)c1ccc(/C=N\Nc2nc(-c3ccccc3)cc(=O)[nH]2)cc1	CAL PDZ FP-2 71
N#Cc1ccc(NC(=S)NCCN2CCOCC2)cc1	CAL PDZ FP-2 91.2
